Laboratory results from ChEMBL document CHEMBL1131166, “Bisphenols that stimulate cells to release alkali metal cations: a structure-activity study” (1998).

Columns and labels:
Format in all cases: functional, Cercopithecidae
COS-7 [1] = experiment: (§1) Fraction of total radioactivity [86Rb] remaining with the compound at a concentration of 10 uM in COS-7 cells
Procedure, shortened: (§2)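 COS-7 cells grown in DMEM + 10% FCS to 85–98% confluence, loaded ~4 μCi 86RbCl in BSS (HEPES, pH 7.2) 90 min at 37 °C, washed thrice ice-cold BSS, reincubated 37 °C with medium replaced every 10 min; compound (DMSO stock diluted ≥5000-fold in BSS) present 40 min from 20 min. Cell-retained 86Rb at 60 min as fraction of initial total (cells + media); mean ± SD, three experiments.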

COS-7 [2] = experiment: Fraction of total radioactivity [86Rb] remaining with the compound at a concentration of 0.01 uM in COS-7 cells; procedure, shortened: as §2
COS-7 [3] = experiment: Fraction of total radioactivity [86Rb] remaining with the compound at a concentration of 0.1 uM in COS-7 cells and value; procedure, shortened: as §2
COS-7 [4] = experiment: Fraction of total radioactivity [86Rb] remaining with the compound at a concentration of 1 uM in COS-7 cells; procedure, shortened: as §2
COS-7 [5] = experiment: Fraction of total radioactivity [86Rb] remaining with the compound at a concentration of 0 uM in COS-7 cells; procedure, shortened: as §2
COS-7 [6] = experiment: as §1; remark: listed apart in the source
Procedure, shortened: (§3)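 COS-7 cells grown in DMEM with 10% FCS at 37 °C under 5% CO2 until 85–98% confluent. Loaded with about 4 μCi ⁸⁶RbCl in HEPES BSS (pH 7.2) for 90 min at 37 °C, then washed in ice-cold BSS. Reincubated at 37 °C with medium changed every 10 min; compound in BSS (DMSO ≥5000-fold diluted) given for the last 40 min. Read-out is the cell-retained fraction of total ⁸⁶Rb at 60 min by scintillation counting, mean ± SD of three experiments.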

COS-7 [7] = experiment: Fraction of total radioactivity [86Rb] remaining with the compound at a concentration of 0.1 uM in COS-7 cells; procedure, shortened: as §3

**Q.** Which “Fraction of accumulated 86Rb remaining.” value (COS-7 [1]) does the source give for `Oc1ccc(Cc2ccc(O)cc2)cc1` here?
**A.** 0.581

**Q.** With `Oc1ccc2ccccc2c1-c1c(O)ccc2ccccc12` as the compound, how does the “Fraction of accumulated 86Rb remaining.” value (COS-7 [1]) read?
**A.** 0.565

**Q.** Which “Fraction of accumulated 86Rb remaining.” value (COS-7 [1]) does the source give for `OCCOc1ccc(C2(c3ccc(OCCO)cc3)c3ccccc3-c3ccccc32)cc1` here?
**A.** 0.486

**Q.** Which “Fraction of accumulated 86Rb remaining.” value (COS-7 [1]) does the source give for `Nc1ccc(C2(c3ccc(N)cc3)c3ccccc3-c3ccccc32)cc1` here?
**A.** 0.419

**Q.** What does the source list for `Oc1ccc(C2(c3ccc(O)cc3)c3ccccc3-c3ccccc32)cc1`?
**A.** Fraction of accumulated 86Rb remaining. (COS-7 [2]): 0.532; Fraction of accumulated 86Rb remaining. (COS-7 [3]): 0.147; Fraction of accumulated 86Rb remaining. (COS-7 [4]): 0.006; Fraction of accumulated 86Rb remaining. (COS-7 [1]): 0.003; Fraction of accumulated 86Rb remaining. (COS-7 [5]): 0.556

**Q.** Which “Fraction of accumulated 86Rb remaining.” value (COS-7 [6]) does the source give for `Oc1ccc(-c2ccc(O)cc2)cc1` here?
**A.** 0.604

**Q.** `O=C1OC(c2ccc(O)cc2)(c2ccc(O)cc2)c2ccccc21` [PHENOLPHTHALEIN] was tested. Which “Fraction of accumulated 86Rb remaining.” value (COS-7 [2]) did it give?
**A.** 0.461

**Q.** And the “Fraction of accumulated 86Rb remaining.” value (COS-7 [7])?
**A.** 0.472

**Q.** What about the “Fraction of accumulated 86Rb remaining.” value (COS-7 [4]) of the same compound?
**A.** 0.234

**Q.** And the “Fraction of accumulated 86Rb remaining.” value (COS-7 [1])?
**A.** 0.091

**Q.** What about the “Fraction of accumulated 86Rb remaining.” value (COS-7 [5]) of the same compound?
**A.** 0.503
